Myeloid diff 2: induction of myeloid progenitor differentiation, primary screen, cell-based, flow cytometry, MLPCN library; ER-HoxA9 myeloid progenitors, lysozyme-GFP differentiation; calls only at 10 µM; 1% of 360,000 active;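 active = normalized GFP-positive differentiation at or above the plate's own cutoff, the solvent-only control mean plus 3 SD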;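 also: cells exposed to compound for four days before flow analysis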
SKN-1 inh: suppressors of acrylamide-induced Pgst-4::GFP reporter in worms, primary screen, SKN-1 inhibitor project, whole organism, uHTS, GFP/RFP fluorescence ratio, strain VP596; 0.49% of 360,000 active; C. elegans VP596 Pgst-4::GFP/RFP ratio, 24 h; inhibition, % at 21.8 µM; AID 624304, 2012;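 active = interference check ratio from 0.5 to 1.5 plus GFP to RFP signal ratio inhibition reaching or exceeding a fixed threshold, cut at about 30% in these data, passing the limit was not always enough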
Rce1 inhib: yeast Rce1p protease inhibitors, primary screen, biochemical, fluorescence, cell-free homogeneous; 0.27% of 290,000 active; yeast membranes, quenched prenylated peptide cleavage fluorescence; calls only;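 active = fall in fluorescence gain of 50% or more versus controls, with final raw signal at or below 3038400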
T cell HTS: modulators of CD8 T cell-vesicle binding, primary screen, mouse 2C CD8+ T cells, flow cytometry | 2C CD8+ T cell-vesicle binding; stronger effect = lower value | response (vesicle binding), % at 7 µM | 0.068% of 330,000 active;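 active = response, share of CD8 T cells binding vesicles, and their 90th percentile fluorescence all below set limits, cut at about 80% in these data, passing the limit was not always enough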;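 also: values below 100% mean blocked vesicle binding to the CD8+ T cells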
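Test system: purified 2C TCR transgenic mouse naive CD8+ T cells. Probe or stimulus: QL9-peptide-loaded Drosophila micro-vesicles bearing Ld, ICAM-1 and B7-1. Incubation: binding step 1.5 h, 37 °C, antibody labelling 20 min, ice. Measured by: flow cytometry of vesicle-bound cells.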
Rin1-Abl PPI inh: inhibitors of Rin1-Abl protein binding, primary screen, biochemical, TR-FRET | 0.4% of 360,000 active | inhibition, % at 7.35 µM | Tyrosine-protein kinase ABL1 (Homo sapiens) + Ras and Rab interactor 1 (Homo sapiens), …; in the data active = inhibition above about 5%, passing the limit was not always enough
Target sequence (P00519 whole entry, looked up): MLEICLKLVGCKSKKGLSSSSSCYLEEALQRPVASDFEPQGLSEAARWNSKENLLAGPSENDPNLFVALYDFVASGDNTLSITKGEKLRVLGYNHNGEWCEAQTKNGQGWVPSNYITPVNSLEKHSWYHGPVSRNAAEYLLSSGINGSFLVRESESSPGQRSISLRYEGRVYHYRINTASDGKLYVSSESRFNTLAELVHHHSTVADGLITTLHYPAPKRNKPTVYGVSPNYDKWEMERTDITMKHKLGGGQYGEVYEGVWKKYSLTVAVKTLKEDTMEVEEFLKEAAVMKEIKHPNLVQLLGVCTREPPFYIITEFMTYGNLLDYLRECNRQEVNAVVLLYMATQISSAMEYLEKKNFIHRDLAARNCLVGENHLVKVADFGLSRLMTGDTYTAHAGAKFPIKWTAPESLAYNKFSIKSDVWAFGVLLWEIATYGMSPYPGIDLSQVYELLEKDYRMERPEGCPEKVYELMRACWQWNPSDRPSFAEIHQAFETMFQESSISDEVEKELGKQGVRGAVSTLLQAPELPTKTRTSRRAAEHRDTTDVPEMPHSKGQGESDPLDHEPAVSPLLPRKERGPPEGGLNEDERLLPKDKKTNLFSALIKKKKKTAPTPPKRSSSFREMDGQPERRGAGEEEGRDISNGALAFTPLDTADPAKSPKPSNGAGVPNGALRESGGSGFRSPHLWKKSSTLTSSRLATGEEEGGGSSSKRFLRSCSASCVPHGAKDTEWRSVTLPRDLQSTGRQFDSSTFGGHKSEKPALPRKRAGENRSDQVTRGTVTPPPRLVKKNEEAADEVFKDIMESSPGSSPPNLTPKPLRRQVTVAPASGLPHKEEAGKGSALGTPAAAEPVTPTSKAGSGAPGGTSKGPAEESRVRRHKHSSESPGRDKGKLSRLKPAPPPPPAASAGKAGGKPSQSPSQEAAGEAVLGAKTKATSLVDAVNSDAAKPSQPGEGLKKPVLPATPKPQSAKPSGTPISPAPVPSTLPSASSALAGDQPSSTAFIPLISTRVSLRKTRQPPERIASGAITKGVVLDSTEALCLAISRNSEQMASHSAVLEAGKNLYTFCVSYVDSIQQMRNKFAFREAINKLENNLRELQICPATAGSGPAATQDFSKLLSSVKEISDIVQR
Target sequence (Q13671 whole entry, looked up): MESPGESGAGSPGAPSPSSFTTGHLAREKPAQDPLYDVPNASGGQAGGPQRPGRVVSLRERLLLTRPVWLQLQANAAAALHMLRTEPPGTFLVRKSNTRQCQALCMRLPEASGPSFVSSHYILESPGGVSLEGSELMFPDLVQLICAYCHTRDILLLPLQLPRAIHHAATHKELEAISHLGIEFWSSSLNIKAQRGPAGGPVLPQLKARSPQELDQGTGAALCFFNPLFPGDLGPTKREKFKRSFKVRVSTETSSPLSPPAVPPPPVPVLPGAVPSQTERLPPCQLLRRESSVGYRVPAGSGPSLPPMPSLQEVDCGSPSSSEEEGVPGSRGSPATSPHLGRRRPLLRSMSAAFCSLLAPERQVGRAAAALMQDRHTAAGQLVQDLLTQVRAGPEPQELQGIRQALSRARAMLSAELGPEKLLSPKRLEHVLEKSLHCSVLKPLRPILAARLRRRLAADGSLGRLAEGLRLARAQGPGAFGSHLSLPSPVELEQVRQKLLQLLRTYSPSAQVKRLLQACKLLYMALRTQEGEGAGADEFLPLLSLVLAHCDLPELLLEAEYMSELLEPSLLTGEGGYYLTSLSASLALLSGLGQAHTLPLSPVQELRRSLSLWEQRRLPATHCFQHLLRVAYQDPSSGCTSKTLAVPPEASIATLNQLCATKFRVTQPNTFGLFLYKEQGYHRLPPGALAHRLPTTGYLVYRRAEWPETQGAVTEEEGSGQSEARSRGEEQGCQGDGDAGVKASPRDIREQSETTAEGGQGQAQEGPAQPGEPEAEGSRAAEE
GRK2 aptamer HTS: compounds blocking aptamer binding on GRK2 – biochemical, human GRK2, bead flow cytometry, HTS, primary screen; Beta-adrenergic receptor kinase 1 (Homo sapiens), P25098; FAM-aptamer displacement from GRK2; inhibition of aptamer binding, % at 10 µM; 0.59% of 330,000 active; AID 488847, 2010;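 active = inhibition of aptamer binding above 40%, roughly 3 SD of noise, on plates passing a quality check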;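 also: median bead fluorescence of bound FAM aptamer so fluorescent compounds give negative values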
A number is an active result; . = inactive; ? = inconclusive; / = no result shown; + = active, no number. Compounds with a hit are over-represented: about 2.6% of the library has one in this group of screens.

SMILES	Myeloid diff 2	SKN-1 inh	Rce1 inhib	T cell HTS	Rin1-Abl PPI inh	GRK2 aptamer HTS
CCc1cc(N2CCOCC2)cc2c1[nH]c1ccccc12	.	.	+	.	.	.
CC(C)(C)OC(=O)N1CCC(Cc2cc(-c3cccnc3)no2)(C(=O)O)CC1	+	.	.	/	.	/
COc1ccc(-c2cc(=O)oc3c(C)c(OC(C)C(C)=O)ccc23)cc1 (centres undefined)	+	.	.	.	.	.
Cc1cccc(OCCCN2C(=O)C(=O)c3cc(C)ccc32)c1	?	.	+	.	.	.
Nc1ccc(-c2c3ccc(=O)cc-3oc3cc(O)ccc23)c(C(=O)O)c1	+	.	/	.	.	.
CCCc1cc(=O)n2[nH]c(C)c(-c3ccccc3)c2n1	.	.	+	.	.	.
CCCCNC1=CC(=O)C(=O)c2ccccc21	+	.	.	.	.	.
CC(C)CC(C(=O)Oc1ccc2c3c(c(=O)oc2c1)CCC3)N1C(=O)c2ccccc2C1=O (centres undefined)	.	35	.	/	.	/
O=Cc1coc2c(ccc3ccccc32)c1=O	/	/	.	.	/	80
Cn1c2ccccc2c2cnn(CC(=O)Nc3ccc(F)cc3F)c(=O)c21	+	.	.	.	.	.
Cn1/c(=N/N=C/c2ccccn2)sc2ccccc21	.	42	/	/	.	/
Cc1cc(Cl)cc(C)c1OCC(=O)NC1CCCCCC1	.	.	/	.	.	.
CC(=O)N1CCc2c(sc(NC(=O)C3CC3)c2-c2nc3ccccc3s2)C1	+	.	.	.	.	.
CCOc1ccc(NC(=O)CCSc2ccc(C)cc2)cc1	.	.	+	.	.	.
O=C1NC2(CCCCC2)C(=O)N1c1cccc(Cl)c1	.	.	.	.	.	.
O=C1N(Cc2cccc(Cl)c2)C[C@@H]2C[C@@H](c3cccc4ncccc34)N3CCC[C@@]123	.	.	.	.	.	.
O=C(Nc1ccc(-c2nc3cccnc3s2)cc1)c1ccco1	.	46.1	.	.	.	.
Nc1c(C(=O)C2CC2)sc2nc(-c3ccccc3)cc(C(F)(F)F)c12	+	.	.	.	.	.
COc1ccc(N(CC(=O)Nc2cccc(OC)c2)S(=O)(=O)c2c(C)nn(C)c2C)cc1	.	.	/	.	.	.
Cc1ccc2c([N+](=O)[O-])c(C)ccc2n1	.	35	.	.	.	.
Cc1ccc(C(=O)c2c3ccc(C(F)(F)F)cc3nn2CCC(N)=O)cc1	.	.	+	.	.	.
CC(C)N(CCNC(=O)c1nn(Cc2ccccc2)c(=O)c2ccccc12)C(C)C	.	.	.	0.0	.	.
CCN1CCc2c(sc(NC(=O)c3ccc(S(=O)(=O)N(C)c4ccccc4)cc3)c2C(=O)NC)C1	+	.	.	.	.	.
CCCCc1c(O)c2ccccc2n(CCCC)c1=O	.	.	.	.	.	.
CN(CC(=O)Nc1ccccc1C(F)(F)F)C(=O)c1cc2c(s1)CCCCC2	.	.	.	.	.	.
SMILES	Myeloid diff 2	SKN-1 inh	Rce1 inhib	T cell HTS	Rin1-Abl PPI inh	GRK2 aptamer HTS
CCCCn1c(N)c(N(C)C(=O)c2c(C)nn(-c3ccccc3)c2C)c(=O)[nH]c1=O	.	.	/	.	.	.
CCOC(=O)c1c(-c2ccccc2)oc2ccc(OCC)cc12	.	.	.	.	.	.
COc1cc2[nH]c3c(=O)n(CCN4CCOCC4)cnc3c2cc1OC	.	.	+	.	.	.
O=C(O)c1ccccc1C(=O)NC1Cc2ccccc2C1	.	.	.	.	.	.
Cc1c(C(C)C[C@H](C)O)oc(=O)c2c1Oc1c(C)c(C(C)C[C@H](C)O)oc(=O)c1C2 (some centres undefined)	.	.	/	.	.	.
O=C(O)c1cc(Cl)ccc1NC(=O)C1CCCO1 (centres undefined)	.	.	.	.	.	.
CNc1ccc(C(=O)N2CCN(S(=O)(=O)c3ccc4c(c3)OCCCO4)CC2)cc1[N+](=O)[O-]	+	.	.	.	.	.
CCN1CCc2c(sc(NC(=S)NC(=O)c3ccc(Cl)cc3)c2C(N)=O)C1	+	.	.	.	.	.
O=C(/C(C=Nc1ccc(Br)cc1)=C(/O)c1ccco1)C(F)(F)F	.	74.0	.	.	.	.
Cc1ccc2nc(N3CCN(S(=O)(=O)c4ccc5c(c4)OCCO5)CC3)c(C#N)cc2c1	.	.	.	.	.	.
O=C(CCNS(=O)(=O)c1ccccc1)OCC(=O)c1ccc(Cl)cc1	.	.	.	.	.	.
COC(=O)/C(C(C)=O)=C(\C=C\N(C)C)N(C)C	.	.	.	.	.	.
COc1cccc(CNC(=O)C2CCN(S(=O)(=O)c3ccc4c(c3)CC(C)N4C(C)=O)CC2)c1 (centres undefined)	.	.	.	.	.	.
COc1ccccc1N1CCN(C(=O)c2ccc3ncsc3c2)CC1	+	.	/	/	.	/
Cc1cccc(NC(=O)CSc2nnc(CSc3nc(C)cc(C)n3)n2Cc2ccco2)c1	+	.	.	.	.	.
COc1ccccc1C(=O)NC(=S)Nc1ccc(S(=O)(=O)N2CCN(C)CC2)cc1	.	.	.	0.0	.	.
COc1ccc(CN(C)C(=O)C23CC4CC(CC(Cl)(C4)C2)C3)c(OC)c1OC	.	.	.	.	.	.
CCOc1ccc(C2C(C#N)=C(N)Oc3nc[nH]c(=O)c32)cc1OC (centres undefined)	.	.	.	.	.	.
COCCn1c(=NC(=O)c2ccc(S(=O)(=O)N3CCCc4ccccc43)cc2)sc2cc(S(C)(=O)=O)ccc21	+	.	.	.	.	.
Cc1cc(C)c2cc(C#N)c(N3CCCC3)nc2c1	.	48	/	.	.	.
